Source: PubChem
ABCG2 inh – blocks JC-1 efflux by human ABCG2 transporter. Q9UNQ0. IgMXP3 cells, flow cytometry. inhibition, % at 6.6 µM. actives 0.1% (n = 190,000);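 active means inhibition above 80%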
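Test system: IgMXP3 (ABCG2) plus far-red-tagged CCRF-Adr (ABCB1) cells. Reagent: JC-1 dye as substrate. Timing: 10 min exposure at 25 °C with rotation, no wash. Measured by: flow cytometric JC-1 green MFI at 530 nm. Read-out: percent efflux inhibition, scaled nicardipine 100% to DMSO 0%. Control set: nicardipine and DMSO wells.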
ABCB1 inh – blocks JC-1 efflux by human ABCB1 transporter; P08183; CCRF-Adr cells, flow cytometry; inhibition, % at 6.6 µM; actives 0.067% (n = 190,000); in the data active means inhibition above about 40%;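 further: higher value means more JC-1 retained so stronger ABCB1 efflux block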
Target sequence (P08183 whole entry, looked up): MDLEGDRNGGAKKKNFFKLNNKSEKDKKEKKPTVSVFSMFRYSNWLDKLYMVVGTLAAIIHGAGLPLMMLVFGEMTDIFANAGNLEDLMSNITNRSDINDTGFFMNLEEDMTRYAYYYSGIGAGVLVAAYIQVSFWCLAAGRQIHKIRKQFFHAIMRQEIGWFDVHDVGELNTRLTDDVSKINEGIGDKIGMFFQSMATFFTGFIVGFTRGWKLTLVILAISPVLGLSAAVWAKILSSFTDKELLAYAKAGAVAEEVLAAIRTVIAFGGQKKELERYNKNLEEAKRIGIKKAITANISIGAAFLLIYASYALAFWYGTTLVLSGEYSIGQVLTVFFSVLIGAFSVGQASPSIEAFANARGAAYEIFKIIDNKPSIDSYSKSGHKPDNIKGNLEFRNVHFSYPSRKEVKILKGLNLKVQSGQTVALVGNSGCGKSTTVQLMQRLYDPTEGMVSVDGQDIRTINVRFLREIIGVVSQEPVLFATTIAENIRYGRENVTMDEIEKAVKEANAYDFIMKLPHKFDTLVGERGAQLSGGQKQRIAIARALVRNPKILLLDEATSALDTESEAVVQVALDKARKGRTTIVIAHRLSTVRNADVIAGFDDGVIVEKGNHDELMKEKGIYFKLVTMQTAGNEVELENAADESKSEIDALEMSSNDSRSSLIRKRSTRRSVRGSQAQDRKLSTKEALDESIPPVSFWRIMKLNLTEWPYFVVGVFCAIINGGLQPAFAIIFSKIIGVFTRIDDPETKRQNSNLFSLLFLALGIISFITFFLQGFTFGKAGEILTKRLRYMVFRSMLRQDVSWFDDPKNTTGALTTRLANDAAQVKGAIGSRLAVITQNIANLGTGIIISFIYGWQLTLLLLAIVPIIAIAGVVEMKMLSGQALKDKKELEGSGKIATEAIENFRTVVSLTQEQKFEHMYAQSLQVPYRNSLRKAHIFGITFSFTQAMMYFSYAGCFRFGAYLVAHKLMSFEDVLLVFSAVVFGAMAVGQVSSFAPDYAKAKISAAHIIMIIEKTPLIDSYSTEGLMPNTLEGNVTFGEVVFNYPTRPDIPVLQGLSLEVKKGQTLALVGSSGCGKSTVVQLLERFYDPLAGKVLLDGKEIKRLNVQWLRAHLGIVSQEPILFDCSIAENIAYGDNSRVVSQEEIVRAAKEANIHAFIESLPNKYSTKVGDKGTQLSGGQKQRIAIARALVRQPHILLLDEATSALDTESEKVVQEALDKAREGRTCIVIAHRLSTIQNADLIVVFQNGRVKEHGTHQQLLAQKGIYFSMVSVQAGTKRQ
HSV replic up – HSV replication enhancement. actives 0.005% (n = 220,000). AID 1956. maximum fold increase. HSV replication augmentation in cells, fold increase; in the data active means maximum fold increase above about 1.5; inconclusive means no clear call, values can overlap the other calls; tested in PC3 cells
Arbovirus anti – blocks arbovirus infection; arbovirus infection cell-based antiviral screen; inhibition, % at 10 µM; actives 0.37% (n = 200,000); AID 1251; in the data active means inhibition above about 30%
Furin inhibitor – blocks human furin protease activity | AID 463115 | P09958 | purified furin, fluorogenic substrate cleavage | actives 0.061% (n = 220,000) | inhibition, % at 20 µM or 30 µM; in the data active means inhibition above about 25%
NCF1 inh – inhibitors of human p47phox binding | AID 1274 | actives 0.53% (n = 220,000) | P14598 | p47phox/p22phox peptide binding, fluorescence polarization, 2 h | inhibition, % at 24.7 µM;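 active means inhibition above about 30%, limit read from the data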
Each line names hits and unclear results; the compound was inactive in the other large screens. This is a sample that favours compounds with a hit; in the whole collection about 0.95% have one here.

COc1cc(C(=O)Nc2cccc(-c3nnc(-c4ccco4)o3)c2)ccc1OC(C)=O	none
O=[N+]([O-])c1cccc(/C=N\N=C2c3ccccc3-c3ccccc32)c1O	Arbovirus anti 40
O=C(Nc1ccc(N2CCCCC2)cc1)c1cccnc1Cl	NCF1 inh 57
N#CC12COC3(CCCCC3C1(C#N)C#N)OC2=N (stereo not drawn)	HSV replic up inconclusive (no result: ABCG2 inh, ABCB1 inh, Arbovirus anti)
O=C(N/N=C1/C(=O)c2cccc3cccc1c23)c1ccc(Cl)cc1	NCF1 inh 48.1
O=c1oc(-c2cccs2)nc2ccc(Br)cc12	Arbovirus anti 45.8
COc1ccc(OC)c(C2C(C#N)=C(N)Oc3cc(N)ccc32)c1 (stereo not drawn)	none
O=C1C2C3C=CC(C2C(=O)N1c1ccc(O)cc1)C1C2C(=O)N(c4ccc(O)cc4)C(=O)C2C31 (stereo not drawn)	NCF1 inh 34 (no result: ABCG2 inh, ABCB1 inh, Arbovirus anti)
CN1CCN(CC(=O)N2CCn3c4c(c5cc(C6CCCCC6)ccc53)CCCC42)CC1 (stereo not drawn)	NCF1 inh 31.4
Cc1ccnc(SCc2cc(=O)c(OC(=O)c3ccc(Cl)c([N+](=O)[O-])c3)co2)n1	Furin inhibitor 25
CCCCCCn1ccc(=N)cc1	none
CCCCN(CC)S(=O)(=O)c1ccc(C(=O)N(CCCN(C)C)c2nc3cc(C)cc(C)c3s2)cc1	NCF1 inh 36
CCOc1ccc(-c2nnn(CC(=O)Nc3ccccc3OC)n2)cc1OCC	NCF1 inh 30.5
CCO[C@H]1OC(C(=O)N2CCCCCCC2)=C[C@@H](C)[C@@H]1CCCO	none (no result: HSV replic up)
COC(=O)c1ccc(COc2ccc(/C=N/Nc3cccc(C(=O)O)c3)cc2)cc1	none (no result: ABCG2 inh, ABCB1 inh, Arbovirus anti)
O=C1CC(c2ccc(Br)cc2)NC(c2ccc(Br)cc2)C1c1ccccc1 (stereo not drawn)	Arbovirus anti 45
O=C(Cn1cnc2cc([N+](=O)[O-])ccc2c1=O)Nc1ccc(N2CCOCC2)cc1	HSV replic up inconclusive (no result: ABCG2 inh, ABCB1 inh, Arbovirus anti)
CC1(C)NC(=O)N(CC(O)COC2CCCCC2)C1=O (stereo not drawn)	NCF1 inh 41 (no result: HSV replic up)
O=C1NN(c2ccccc2)C(=O)/C1=C\c1coc2ccc(O)cc2c1=O	none (no result: ABCG2 inh, ABCB1 inh, Arbovirus anti)
C=CCOc1ccc2cccc(/C=N/NC(=O)c3cc4cc([N+](=O)[O-])ccc4s3)c2c1	NCF1 inh 41
CCCn1nc(Oc2nc(N(C)C)nc(N(C)C)n2)ccc1=O	none
CN1Cc2cccc3c2C(Cc2ccccc2S3)C1 (stereo not drawn)	none
COc1cc(N2C(=O)c3ccccc3C2=O)c(Cl)cc1C(=O)OCC(=O)N(C)C	none
CC1(C)Cc2c(sc(NC(=O)COc3cccc4ccccc34)c2C#N)C(C)(C)N1	NCF1 inh 50.8 (no result: ABCG2 inh, ABCB1 inh, Arbovirus anti)
CNc1nc(-c2ccccc2)cc(C)c1S(C)(=O)=O	none
Cc1ccc(/C=N/Nc2ccnc3cc(Cl)ccc23)c(C)c1	NCF1 inh 47
OC1(Cc2ccccc2)CCNCC1	none (no result: ABCG2 inh, ABCB1 inh, Arbovirus anti)
CC#CCN1C(=O)N[C@@H](c2ccccc2)C(C(=O)OC)=C1C	none (no result: ABCG2 inh, ABCB1 inh, Arbovirus anti, Furin inhibitor, NCF1 inh)
Cc1[nH]c2c(ccc3ccccc32)c1C1C(CCN)C1(C)C (stereo not drawn)	NCF1 inh 60.3
COc1ccc(Cl)cc1-c1nc(-c2ccc(NC(=O)c3cccs3)cc2)no1	none
CCCN(CCC)C(=O)CSc1nc2ccccc2c(=O)n1C1CCCC1	ABCB1 inh 52
Cn1c(=O)c2c(nc(N3CCOCC3)n2C)n(C)c1=O	none
Cc1ccc(-n2c(Cc3cccs3)nnc2SCC(=O)Nc2ccc(F)c(F)c2)cc1	NCF1 inh 74.5
O=S(=O)(Nc1cccc(-c2nc3cccnc3s2)c1)c1ccc2c(c1)OCCO2	Arbovirus anti 31.0
COc1ccc(CN2C=C3C(=O)C(C)(OC(=O)C4CCCC4)C(=O)C=C3C=C2c2ccsc2)cc1 (stereo not drawn)	none (no result: ABCG2 inh, ABCB1 inh, Arbovirus anti)
CCOc1ccc(OCC)c(NC(=O)CN2CCN(c3cccc(C)c3)C(C)C2)c1 (stereo not drawn)	none (no result: HSV replic up)
Cc1c(-c2cccc(Cl)c2)nc2ccccc2c1C(=O)OC/C(O)=C(\C#N)c1nc2ccccc2[nH]1	none
O=C(Nc1nc(-c2ccccc2)cs1)C1COc2ccccc2O1 (stereo not drawn)	none
COc1ccc2c(c1)C(=NNC(=O)c1ccccn1)c1cc(OC)ccc1-2	NCF1 inh 49
COc1cc(OC)cc(-c2nc3ccccc3c(=O)o2)c1	none
O=C1C2C3C=CC(C2C(=O)N1c1ccccc1O)C1C2C(=O)N(c4ccccc4O)C(=O)C2C31 (stereo not drawn)	none
Cc1nn(-c2ccccc2)c(Cl)c1/C=N/Nc1ccc(Cl)c(C(=O)O)c1	Arbovirus anti 89
Cc1ccc(C(=O)NC2CCCc3ccccc32)o1 (stereo not drawn)	Furin inhibitor 25
CCc1c(C)sc(NC(=O)c2ccccc2[N+](=O)[O-])c1C(N)=O	none
CSC1=NSC2=NC(=O)/C(=C/c3coc4ccc(O)cc4c3=O)C(=N)N12	ABCB1 inh active, HSV replic up inconclusive
CCOc1cc(CNCCc2ccc(S(N)(=O)=O)cc2)cc(Cl)c1OCc1ccccc1	NCF1 inh 79
Cn1c(COc2cccc3ccccc23)nnc1SCC(=O)OC1CCCCC1	none (no result: ABCG2 inh, ABCB1 inh, Arbovirus anti)
COC(C[C@@H](O)C[C@H](O)COCc1ccccc1)OC	none (no result: ABCG2 inh, ABCB1 inh, Arbovirus anti)
O=C(O)c1cn(Cc2ccccn2)c(=O)c2ccccc12	none
CCC(CC)C(=O)Nc1cccc(C(=O)Nc2ccc(S(=O)(=O)Nc3ccc(C)cc3)cc2)c1	none
NC(N)=N/N=C/c1cccc(Cl)c1Cl	none
COC(=O)c1ccc(COc2ccc(/C=N/Nc3nc(C)cc(=O)[nH]3)cc2)cc1	none (no result: ABCG2 inh, ABCB1 inh, Arbovirus anti)
NNC(=O)c1oc2nc(-c3ccco3)cc(-c3ccco3)c2c1N	HSV replic up inconclusive, Furin inhibitor 25 (no result: ABCG2 inh, ABCB1 inh, Arbovirus anti)
CN(C)c1ccc(NC(=O)CSc2nc3ccccc3c(=O)n2C2CCCCC2)cc1	none
Nc1c(C(=O)N/N=C/c2cccnc2)oc2nc(-c3ccco3)cc(-c3ccco3)c12	none (no result: ABCG2 inh, ABCB1 inh, Arbovirus anti)
CN(C)Cc1cc(O)c(CN(C)C)cc1O	NCF1 inh 37 (no result: ABCG2 inh, ABCB1 inh, Arbovirus anti)
CCOC(=O)c1c(C)oc2c1c(CN1CCN(CCO)CC1)c(O)c1ccccc12	NCF1 inh 38
NC(=O)CSc1ccc(F)cc1	none
O=C(CN1C(=O)C2C3C=CC(C3)C2C1=O)NCc1ccc2c(c1)OCO2 (stereo not drawn)	Furin inhibitor 27
COc1ccc(C2C(C#N)=C(N)Oc3cc4c(cc32)OCO4)cc1 (stereo not drawn)	NCF1 inh 64
O=C(CNC(=O)C1CCCCC1)Nc1ccccc1Cl	NCF1 inh 53.0
CSc1cccc(NC(=O)CCC(=O)O)c1	NCF1 inh 71
COc1cc(OC)c(C2CC(=O)N3CN(c4ccccc4)CSC3=C2C#N)cc1OC (stereo not drawn)	none
NC(N)=N/N=C/c1ccc(OCc2ccc(Cl)cc2)cc1	NCF1 inh 54
CCC(C)C(NC(=O)C1CCC(C)CC1)C(=O)NCc1cccnc1 (stereo not drawn)	Furin inhibitor 29
